Measured values published in ChEMBL document CHEMBL2396637, “Antagonism of L-type Ca2+ channels CaV1.3 and CaV1.2 by 1,4-dihydropyrimidines and 4H-pyrans as dihydropyridine mimics” (Bioorg Med Chem, 2013).
The source made the active and inactive calls. The rule behind the calls is not given here.

How the values were obtained:
[1] = biological target: T1, Voltage-dependent L-type calcium channel subunit alpha-1C (Oryctolagus cuniculus, UniProt P15381); experiment: Antagonist activity at rabbit voltage-dependent L-type calcium channel Cav1.2alpha-1C expressed in HEK293 cells by FLIPR assay; assay type: cell-based
How it was run: (§1)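 HEK293 lines stably expressing rat CaV1.3α1D or rabbit CaV1.2α1C, with rat CaVβ3 and rat CaVα2δ-1 cDNAs used in construction. Calcium influx was read by Fluo-8 fluorescence on a FLIPR Tetra. […] The selectivity ratio is CaV1.3 IC50 over CaV1.2 IC50.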

[2] = biological target: Voltage-dependent L-type calcium channel subunit alpha-1D (Rattus norvegicus, UniProt P27732); experiment: Antagonist activity at rat voltage-dependent L-type calcium channel Cav1.3alpha-1D expressed in HEK293 cells by FLIPR assay; assay type: cell-based; how it was run: as §1
[3] = Selectivity ratio of IC50 for rabbit voltage-dependent L-type calcium channel Cav1.2alpha-1C to IC50 for rat voltage-dependent L-type calcium channel Cav1.3alpha-1D
[4] = Selectivity ratio of IC50 for rat voltage-dependent L-type calcium channel Cav1.3alpha-1D to IC50 for rabbit voltage-dependent L-type calcium channel Cav1.2alpha-1C
How it was run: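 HEK293 lines stably expressing rat CaV1.3α1D or rabbit CaV1.2α1C, with rat CaVβ3 and rat CaVα2δ-1 cDNAs used in construction. Calcium influx was read by Fluo-8 fluorescence on a FLIPR Tetra. The selectivity ratio is CaV1.3 IC50 over CaV1.2 IC50.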

[5] = biological target: T1, Voltage-dependent L-type calcium channel subunit alpha-1C; experiment: Antagonist activity at rabbit voltage-dependent L-type calcium channel Cav1.2alpha-1C expressed in HEK293 cells assessed as inhibition of peak barium current at 1 to 10 uM by whole-cell patch-clamp electrophysiology technique; assay type: cell-based
How it was run: (§2)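 Stably transfected HEK293 cells were held on poly-D-lysine coverslips for 24–48 h at 37 °C, then whole-cell voltage-clamped. External solution (mM): 140 NaCl, 1 MgCl2, 10 BaCl2, 10 HEPES, 10 dextrose, 10 sucrose, 20 CsCl, pH 7.4. Ba2+ currents were evoked by a 100 ms step from −80 to 0 mV. Compound was perfused at 1 or 10 µM from a DMSO stock. Percent inhibition of peak current or of end current (last 50 ms) was taken, n = 5, as the median.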

[6] = biological target: Voltage-dependent L-type calcium channel subunit alpha-1D (Rattus norvegicus) (UniProt P27732); experiment: Antagonist activity at rat voltage-dependent L-type calcium channel Cav1.3alpha-1D expressed in HEK293 cells assessed as inhibition of peak barium current at 1 to 10 uM by whole-cell patch-clamp electrophysiology technique; assay type: cell-based; how it was run: as §2
[7] = biological target: T1, Voltage-dependent L-type calcium channel subunit alpha-1C; experiment: Antagonist activity at rabbit voltage-dependent L-type calcium channel Cav1.2alpha-1C expressed in HEK293 cells assessed as inhibition of end barium current at 1 to 10 uM by whole-cell patch-clamp electrophysiology technique; assay type: cell-based; how it was run: as §2
[8] = biological target: Voltage-dependent L-type calcium channel subunit alpha-1D (Rattus norvegicus) (UniProt P27732); experiment: Antagonist activity at rat voltage-dependent L-type calcium channel Cav1.3alpha-1D expressed in HEK293 cells assessed as inhibition of end barium current at 1 to 10 uM by whole-cell patch-clamp electrophysiology technique; assay type: cell-based; how it was run: as §2
[9] = Selectivity ratio of inhibition for rat voltage-dependent L-type calcium channel Cav1.3alpha-1D to inhibition for rabbit voltage-dependent L-type calcium channel Cav1.2alpha-1C at 0.3 uM

T1 sequence (P15381 whole entry): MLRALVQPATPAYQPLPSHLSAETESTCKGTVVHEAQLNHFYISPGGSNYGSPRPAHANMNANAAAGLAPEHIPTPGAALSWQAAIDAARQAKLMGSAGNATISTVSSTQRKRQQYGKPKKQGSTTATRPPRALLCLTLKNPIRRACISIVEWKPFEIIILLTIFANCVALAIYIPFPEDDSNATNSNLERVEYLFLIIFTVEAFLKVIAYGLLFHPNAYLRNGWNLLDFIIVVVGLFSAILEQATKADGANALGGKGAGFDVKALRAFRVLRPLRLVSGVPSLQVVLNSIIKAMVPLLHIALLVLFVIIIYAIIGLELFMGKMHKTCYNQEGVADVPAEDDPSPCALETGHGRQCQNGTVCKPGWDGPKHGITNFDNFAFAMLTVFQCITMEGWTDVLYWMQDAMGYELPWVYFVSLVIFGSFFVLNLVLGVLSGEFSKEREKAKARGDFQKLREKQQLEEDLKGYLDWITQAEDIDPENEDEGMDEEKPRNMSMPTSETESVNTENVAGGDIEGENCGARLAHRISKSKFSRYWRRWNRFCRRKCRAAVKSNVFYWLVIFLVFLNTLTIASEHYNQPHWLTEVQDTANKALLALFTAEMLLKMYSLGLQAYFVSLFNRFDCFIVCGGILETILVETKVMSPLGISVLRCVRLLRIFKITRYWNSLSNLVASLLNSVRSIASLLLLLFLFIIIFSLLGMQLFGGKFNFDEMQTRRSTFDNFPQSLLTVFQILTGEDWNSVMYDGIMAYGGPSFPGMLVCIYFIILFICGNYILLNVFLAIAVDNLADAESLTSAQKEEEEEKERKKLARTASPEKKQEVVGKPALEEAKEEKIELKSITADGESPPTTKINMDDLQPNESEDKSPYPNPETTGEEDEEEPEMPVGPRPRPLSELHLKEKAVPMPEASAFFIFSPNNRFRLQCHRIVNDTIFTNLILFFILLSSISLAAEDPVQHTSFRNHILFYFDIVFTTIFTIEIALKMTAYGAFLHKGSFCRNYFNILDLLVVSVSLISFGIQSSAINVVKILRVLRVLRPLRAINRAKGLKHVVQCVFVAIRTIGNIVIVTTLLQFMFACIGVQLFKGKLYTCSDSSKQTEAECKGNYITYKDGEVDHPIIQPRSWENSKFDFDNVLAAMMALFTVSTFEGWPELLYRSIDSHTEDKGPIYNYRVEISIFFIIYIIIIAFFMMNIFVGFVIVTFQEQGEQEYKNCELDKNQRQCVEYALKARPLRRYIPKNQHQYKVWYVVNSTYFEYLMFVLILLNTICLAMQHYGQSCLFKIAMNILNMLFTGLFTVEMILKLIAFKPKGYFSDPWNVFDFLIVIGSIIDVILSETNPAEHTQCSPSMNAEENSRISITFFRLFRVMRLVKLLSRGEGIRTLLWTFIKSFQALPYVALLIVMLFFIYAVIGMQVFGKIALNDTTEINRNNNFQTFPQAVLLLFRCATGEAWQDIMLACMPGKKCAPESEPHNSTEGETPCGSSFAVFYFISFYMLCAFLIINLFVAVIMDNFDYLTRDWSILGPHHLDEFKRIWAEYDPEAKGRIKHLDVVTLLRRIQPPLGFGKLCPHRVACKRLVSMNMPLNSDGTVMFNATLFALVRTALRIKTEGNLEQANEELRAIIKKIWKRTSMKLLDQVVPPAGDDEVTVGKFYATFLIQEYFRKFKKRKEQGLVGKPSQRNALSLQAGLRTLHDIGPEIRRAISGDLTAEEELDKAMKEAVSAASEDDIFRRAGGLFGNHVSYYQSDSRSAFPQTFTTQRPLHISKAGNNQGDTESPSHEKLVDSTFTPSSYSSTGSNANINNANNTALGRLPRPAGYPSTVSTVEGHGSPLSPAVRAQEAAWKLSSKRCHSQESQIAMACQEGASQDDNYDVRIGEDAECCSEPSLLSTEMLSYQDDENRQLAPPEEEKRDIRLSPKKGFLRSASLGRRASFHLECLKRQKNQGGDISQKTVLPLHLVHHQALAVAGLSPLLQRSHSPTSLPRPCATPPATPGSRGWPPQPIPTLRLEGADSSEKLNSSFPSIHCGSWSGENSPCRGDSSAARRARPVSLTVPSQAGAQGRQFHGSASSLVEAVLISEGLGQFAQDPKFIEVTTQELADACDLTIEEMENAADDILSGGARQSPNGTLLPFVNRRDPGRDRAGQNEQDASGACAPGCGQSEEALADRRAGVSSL
Voltage-dependent L-type calcium channel subunit alpha-1D, sequence (P27732 whole entry): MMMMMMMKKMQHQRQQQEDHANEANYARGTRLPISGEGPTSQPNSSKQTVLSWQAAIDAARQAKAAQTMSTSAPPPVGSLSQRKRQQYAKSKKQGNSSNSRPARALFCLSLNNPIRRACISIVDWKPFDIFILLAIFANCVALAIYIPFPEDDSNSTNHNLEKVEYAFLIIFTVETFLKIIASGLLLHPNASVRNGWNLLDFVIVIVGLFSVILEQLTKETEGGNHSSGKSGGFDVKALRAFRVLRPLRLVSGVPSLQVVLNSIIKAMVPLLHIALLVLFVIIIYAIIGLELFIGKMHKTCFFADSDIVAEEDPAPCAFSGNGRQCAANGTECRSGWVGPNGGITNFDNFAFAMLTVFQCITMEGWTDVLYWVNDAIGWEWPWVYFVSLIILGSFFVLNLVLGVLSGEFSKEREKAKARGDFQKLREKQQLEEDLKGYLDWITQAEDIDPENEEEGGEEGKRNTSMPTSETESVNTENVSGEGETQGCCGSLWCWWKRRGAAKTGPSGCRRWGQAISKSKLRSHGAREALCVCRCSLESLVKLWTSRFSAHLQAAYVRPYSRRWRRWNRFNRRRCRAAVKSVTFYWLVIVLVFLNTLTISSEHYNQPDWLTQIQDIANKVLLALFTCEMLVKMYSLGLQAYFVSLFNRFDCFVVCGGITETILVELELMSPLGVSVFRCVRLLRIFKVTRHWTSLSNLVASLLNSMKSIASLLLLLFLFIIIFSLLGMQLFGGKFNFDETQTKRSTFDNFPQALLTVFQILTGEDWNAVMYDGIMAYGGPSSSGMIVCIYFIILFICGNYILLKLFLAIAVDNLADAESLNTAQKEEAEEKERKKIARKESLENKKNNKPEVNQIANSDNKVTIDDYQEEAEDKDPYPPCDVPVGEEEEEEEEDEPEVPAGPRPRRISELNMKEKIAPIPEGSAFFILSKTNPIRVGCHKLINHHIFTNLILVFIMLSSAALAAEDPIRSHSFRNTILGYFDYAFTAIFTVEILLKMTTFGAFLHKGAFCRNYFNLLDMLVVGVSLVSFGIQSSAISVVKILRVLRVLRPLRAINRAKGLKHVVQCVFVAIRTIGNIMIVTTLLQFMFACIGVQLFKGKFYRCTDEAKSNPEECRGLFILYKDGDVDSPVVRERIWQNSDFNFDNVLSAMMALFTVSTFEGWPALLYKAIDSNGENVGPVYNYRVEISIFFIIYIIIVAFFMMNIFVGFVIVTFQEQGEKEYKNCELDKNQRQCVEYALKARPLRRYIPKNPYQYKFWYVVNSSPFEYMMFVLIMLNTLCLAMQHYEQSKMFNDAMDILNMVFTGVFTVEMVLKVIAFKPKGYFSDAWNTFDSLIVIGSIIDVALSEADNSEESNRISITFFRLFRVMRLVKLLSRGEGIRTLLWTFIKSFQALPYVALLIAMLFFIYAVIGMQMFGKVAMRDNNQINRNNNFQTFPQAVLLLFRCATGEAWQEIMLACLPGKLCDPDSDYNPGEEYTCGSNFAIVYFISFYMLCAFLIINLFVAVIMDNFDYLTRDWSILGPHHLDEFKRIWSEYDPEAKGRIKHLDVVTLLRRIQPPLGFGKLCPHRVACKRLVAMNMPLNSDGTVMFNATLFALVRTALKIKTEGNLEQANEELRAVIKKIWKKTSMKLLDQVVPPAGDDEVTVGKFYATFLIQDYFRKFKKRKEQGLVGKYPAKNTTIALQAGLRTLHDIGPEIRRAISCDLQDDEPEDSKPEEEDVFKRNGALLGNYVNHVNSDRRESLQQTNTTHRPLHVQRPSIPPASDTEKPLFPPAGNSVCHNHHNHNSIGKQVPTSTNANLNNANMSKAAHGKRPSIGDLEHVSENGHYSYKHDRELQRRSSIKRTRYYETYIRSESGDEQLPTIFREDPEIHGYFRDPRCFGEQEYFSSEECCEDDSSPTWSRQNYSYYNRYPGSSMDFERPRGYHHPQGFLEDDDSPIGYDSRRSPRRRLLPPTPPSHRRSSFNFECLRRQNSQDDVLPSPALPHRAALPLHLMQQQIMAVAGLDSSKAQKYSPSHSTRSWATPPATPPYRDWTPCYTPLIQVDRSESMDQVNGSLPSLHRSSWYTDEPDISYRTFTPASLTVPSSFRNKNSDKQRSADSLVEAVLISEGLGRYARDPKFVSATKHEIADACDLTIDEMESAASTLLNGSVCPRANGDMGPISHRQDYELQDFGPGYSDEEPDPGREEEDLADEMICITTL
Voltage-dependent L-type calcium channel subunit alpha-1D (Rattus norvegicus), sequence (P27732 whole entry): as above

Row | SMILES | IC50 [1] | IC50 [2] | Ratio IC50 [3] | further results
1 | COC(=O)C1=C(C)NC(=S)NC1c1cccc([N+](=O)[O-])c1 (configuration not stated) | 55 µM | > 100 µM |  | 
2 | COC(=O)C1=C(C)NC(=O)NC1c1cccc([N+](=O)[O-])c1 (configuration not stated) | 11.7 µM | 18.9 µM | 0.6 | 
3 | CC1=C(C(=O)OC(C)C)C(c2cccc([N+](=O)[O-])c2)NC(=S)N1 (configuration not stated) | 10.7 µM | 15.8 µM | 0.7 | 
4 | COC(=O)N1C(=S)NC(C)=C(C(=O)OC(C)C)C1c1cccc([N+](=O)[O-])c1 (racemic) | 0.35 µM | 0.55 µM | 0.6 | 
5 | COC(=O)C1=C(C(C)C)NC(=O)NC1c1cccc([N+](=O)[O-])c1 (configuration not stated) | > 100 µM | > 100 µM |  | 
6 | CCOC(=O)C1=C(N)OC(C)=C(C(=O)OC)C1c1cccc([N+](=O)[O-])c1 (configuration not stated) | 0.58 µM | 2.72 µM | 0.2 | 
7 | CCOC(=O)N1C(=O)N(C(=O)OCC)C(c2cccc([N+](=O)[O-])c2)C(C(=O)OC)=C1C(C)C (configuration not stated) | 13.9 µM | 13.9 µM |  | Ratio IC50 [4]: 1
8 | CCOC(=O)C1=C(NC(C)=O)OC(C)=C(C(=O)OC)C1c1cccc([N+](=O)[O-])c1 (configuration not stated) | 4.75 µM | 10 µM | 0.5 | 
9 | CC1=C(C(=O)OC(C)C)C(c2cccc([N+](=O)[O-])c2)N(C(=O)C(C)C)C(=O)N1 (configuration not stated) | 0.5 µM | 0.99 µM | 0.5 | 
10 | CNC1=NC(C)=C(C(=O)OC)C(c2cccc([N+](=O)[O-])c2)N1C(=O)OC(C)C (configuration not stated) | 1.81 µM | 4.22 µM | 0.4 | 
11 | COC(=O)C1=C(C)NC(=S)N(C(=O)OC(C)C)C1c1cccc([N+](=O)[O-])c1 (configuration not stated) | 0.17 µM | 0.88 µM | 0.2 | 
12 | CSC1=NC(c2cccc([N+](=O)[O-])c2)C(C(=O)OC(C)C)=C(C)N1 (configuration not stated) | 0.42 µM | 1.86 µM | 0.2 | 
13 | COC(=O)C1=C(C)NC(=O)N(C(=O)OC(C)C)C1c1cccc([N+](=O)[O-])c1 (configuration not stated) | 2.48 µM | 4.6 µM | 0.6 | 
14 | COC(=O)C1=C(C)N=C(SC)N(C(=O)OC(C)C)C1c1cccc([N+](=O)[O-])c1 (configuration not stated) | 16.1 µM | 5.58 µM | 3 | 
15 | COC(=O)N1C(=S)NC(C)=C(C(=O)OC(C)C)[C@H]1c1cccc([N+](=O)[O-])c1 | 0.5 µM | 0.56 µM | 0.9 | 
16 | COC(=O)C1=C(C(C)C)NC(=O)N(C(=O)C(C)C)C1c1cccc([N+](=O)[O-])c1 (configuration not stated) | 56.6 µM | > 100 µM |  | 
17 | COC(=O)C1=C(C(C)C)NC(=O)N(C(=O)OC(C)C)C1c1cccc([N+](=O)[O-])c1 (configuration not stated) | 10.4 µM | 10.1 µM | 1 | 
18 | COC(=O)N1C(SC)=NC(C)=C(C(=O)OC(C)C)C1c1cccc([N+](=O)[O-])c1 (configuration not stated) | 5.54 µM | 10.7 µM | 0.4 | 
19 | CC1=C(C(=O)OC(C)C)C(c2cccc([N+](=O)[O-])c2)N(C(=O)OC(C)C)C(=O)N1 (racemic) | 0.64 µM | 0.66 µM | 1 | 

Row | SMILES | IC50 [1] | IC50 [2] | Ratio IC50 [3] | further results
20 | CC1=C(C(=O)OC(C)C)C(c2cccc([N+](=O)[O-])c2)C(C(=O)OC(C)C)=C(N)O1 (configuration not stated) | 0.86 µM | 1.39 µM | 0.6 | 
21 | COC(=O)N1C(=O)NC(C)=C(C(=O)OC(C)C)C1c1cccc([N+](=O)[O-])c1 (racemic) | 2.48 µM | 2.96 µM | 0.9 | 
22 | CC1=C(C(=O)OC(C)C)[C@@H](c2cccc([N+](=O)[O-])c2)N(C(=O)OC(C)C)C(=O)N1 | 1.02 µM | 0.51 µM | 2.1 | inhibition (INH) [5]: Active; inhibition [6]: Active; inhibition (INH) [7]: Active; inhibition [8]: Active
23 | COC(=O)C1=C(C)OC(NC(C)=O)=C(C(=O)OC(C)C)C1c1cccc([N+](=O)[O-])c1 (configuration not stated) | 6.11 µM | 13.6 µM | 0.5 | 
24 | COC(=O)SC1=NC(C)=C(C(=O)OC(C)C)C(c2cccc([N+](=O)[O-])c2)N1C(=O)OC (configuration not stated) | 1.02 µM | 1.11 µM | 0.9 | 
25 | COC(=O)C1=C(C)OC(N)=C(C(=O)OC(C)C)C1c1cccc([N+](=O)[O-])c1 (configuration not stated) | 0.41 µM | 1.82 µM | 0.2 | 
26 | COC(=O)N1C(=S)NC(C)=C(C(=O)OC(C)C)[C@@H]1c1cccc([N+](=O)[O-])c1 | 9.87 µM | 12.8 µM | 0.8 | 
27 | COC(=O)C1=C(C)N=C(SC)NC1c1cccc([N+](=O)[O-])c1 (configuration not stated) | 3.29 µM | 10.6 µM | 0.3 | 
28 | CCOC(=O)N1C(=O)NC(C(C)C)=C(C(=O)OC)C1c1cccc([N+](=O)[O-])c1 (configuration not stated) | 14.8 µM | 24.5 µM | 0.6 | 
29 | COC(=O)C1=C(C)NC(C)=C(C(=O)OC(C)C)C1c1cccc2nonc12 (configuration not stated) [ISRADIPINE] | 0.107 µM | 0.221 µM | 0.5 | Selectivity ratio [9]: 0.69
30 | COC(=O)N1C(=O)N(C(=O)OC)C(c2cccc([N+](=O)[O-])c2)C(C(=O)OC(C)C)=C1C (configuration not stated) | 6.13 µM | 5.88 µM | 1.1 | 
31 | CNC1=NC(C)=C(C(=O)OC(C)C)C(c2cccc([N+](=O)[O-])c2)N1C(=O)OC (configuration not stated) | 2.45 µM | 3.25 µM | 0.8 | 
32 | CC1=C(C(=O)OC(C)C)[C@H](c2cccc([N+](=O)[O-])c2)N(C(=O)OC(C)C)C(=O)N1 | 3.07 µM | 1.96 µM | 1.6 | 
33 | CCOC(=O)C1=C(NC(=O)C(C)C)OC(C)=C(C(=O)OC)C1c1cccc([N+](=O)[O-])c1 (configuration not stated) | 4.23 µM | 9.95 µM | 0.4 | 
34 | COC(=O)N1C(=O)NC(C)=C(C(=O)OC(C)C)[C@H]1c1cccc([N+](=O)[O-])c1 | 2.36 µM | 1.91 µM | 1.2 | 
35 | CC1=C(C(=O)OC(C)C)C(c2cccc([N+](=O)[O-])c2)NC(=O)N1 (configuration not stated) | 58.1 µM | 46.6 µM |  | 
36 | CC(C)OC(=O)C1=C(C(C)C)NC(=O)N(C(=O)OC(C)C)C1c1cccc([N+](=O)[O-])c1 (configuration not stated) | 1.93 µM | 4.31 µM | 0.5 | 
37 | COC(=O)N1C(=O)NC(C)=C(C(=O)OC(C)C)[C@@H]1c1cccc([N+](=O)[O-])c1 | 21.7 µM | 35.1 µM | 0.6 | 
